Blank lines part the entries; values can stand above or below the molecule they belong to. Calls of active or inactive are those of the source. The rule behind the calls is not given here.
Assays:
RPMI-8226 [1] = test: Cytotoxicity against human RPMI8226 cells after 48 hrs by MTT assay; assay type: functional, cell-based; conditions: RPMI-8226, 48 h
Outline: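 MTT in RPMI-8226 cells: 1–2 × 10^4 cells per well in complete medium, exposed 48 h to a range of compound concentrations. MTT reduction to formazan read at 570 nm. Quadruplicate wells per group; OD given as % of DMSO-only control set at 100%. IC50 taken from the concentration series.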

MM1.S = test: Cytotoxicity against human MM1S cells after 48 hrs by MTT assay; assay type: functional, cell-based
Outline: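 MM1.S myeloma cells (DEPTOR-over-expressing) in 48 h MTT: 1–2 × 10^4 cells per well, graded compound concentrations, formazan at 570 nm. Quadruplicate wells; survival as % of DMSO control; IC50 derived from the concentration range.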

[2] = Therapeutic index, ratio of IC50 for PBL (unknown origin) to IC50 for human RPMI8226 cells
Outline: (§1)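 Normal peripheral blood lymphocytes tested head-to-head with 8226 myeloma cells in 48 h MTT assays. […] Therapeutic index = IC50(PBL)/IC50(8226).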

[3] = biological target: DEP domain-containing mTOR-interacting protein (Homo sapiens) (UniProt Q8TB45); test: Inhibition of mTOR binding to DEPTOR in human RPMI8226 cells assessed as increase in mTORC1-associated p70 phosphorylation at 1 uM after 6 hrs by Western blot analysis; assay type: cell-based
DEP domain-containing mTOR-interacting protein (Homo sapiens), sequence (Q8TB45 whole entry, the tested form may be a part): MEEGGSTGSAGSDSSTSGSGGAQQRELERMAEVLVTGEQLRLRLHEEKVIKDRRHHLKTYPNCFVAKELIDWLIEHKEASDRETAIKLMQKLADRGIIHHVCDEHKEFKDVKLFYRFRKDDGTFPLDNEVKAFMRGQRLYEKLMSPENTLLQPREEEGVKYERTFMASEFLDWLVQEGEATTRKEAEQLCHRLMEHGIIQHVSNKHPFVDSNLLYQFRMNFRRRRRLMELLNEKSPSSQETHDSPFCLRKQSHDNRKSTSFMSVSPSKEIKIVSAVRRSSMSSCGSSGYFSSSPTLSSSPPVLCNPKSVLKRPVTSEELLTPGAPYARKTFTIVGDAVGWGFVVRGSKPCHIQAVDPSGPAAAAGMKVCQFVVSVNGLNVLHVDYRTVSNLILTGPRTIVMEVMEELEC
Outline: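 8226 cells exposed 6 h to compound, DMSO in untreated controls. Lysates run on 12.5% SDS-PAGE, transferred to PVDF, probed for phospho- and total p70. Densitometric phospho/total ratio expressed as fold versus parent compound B set at 1; mean ± SD, n = 4.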

RPMI-8226 [4] = test: Induction of apoptosis in human RPMI8226 cells assessed as caspase3 activation at 0.12 to 2 uM after 48 hrs by cytofix/cytoperm staining based flow cytometry; assay type: functional, cell-based
Outline: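 Caspase-3 flow cytometry 48 h after drug exposure of 8226 cells. 10^6 cells washed in PBS, fixed and permeabilized in cytofix/cytoperm, stained 30 min with PE-conjugated anti-active-caspase-3 (1:5 dilution). % apoptosis = drug-treated minus DMSO-control positives; mean ± SD, n = 4.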

PBL = test: Cytotoxicity against PBL (unknown origin) after 48 hrs by MTT assay; assay type: cell-based; outline: as §1
[5] = biological target: DEP domain-containing mTOR-interacting protein (Homo sapiens) (UniProt Q8TB45); test: Inhibition of mTOR binding to DEPTOR in human RPMI8226 cells at 0.5 uM treated 6 hrs followed by DEPTOR immunoprecipitation by immunoblotting analysis; assay type: cell-based
Outline: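 Co-immunoprecipitation: 8226 cells treated 6 h with DMSO or 0.5 µM compound. DEPTOR immunoprecipitated; precipitates immunoblotted for DEPTOR and bound mTOR.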

[6] = biological target: DEP domain-containing mTOR-interacting protein (Homo sapiens) (UniProt Q8TB45); test: Inhibition of mTOR binding to DEPTOR in human RPMI8226 cells at 1 uM treated 6 hrs followed by DEPTOR immunoprecipitation by immunoblotting analysis; assay type: cell-based
Outline: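 RPMI8226 myeloma cells exposed to compound or DMSO for 6 h; DEPTOR immunoprecipitated from cell extracts, and precipitates immunoblotted for DEPTOR and co-precipitated mTOR. Proteins resolved by 12.5% SDS-PAGE, transferred to PVDF and detected with specific antibodies.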

[7] = biological target: DEP domain-containing mTOR-interacting protein (Homo sapiens) (UniProt Q8TB45); test: Inhibition of DEPTOR in human RPMI8226 cells assessed as upregulation of mTORC1-dependant p21 expression at 0.5 to 2 uM after 6 hrs by Western blot analysis; assay type: cell-based
[8] = biological target: DEP domain-containing mTOR-interacting protein (Homo sapiens) (UniProt Q8TB45); test: Inhibition of mTOR binding to DEPTOR in human RPMI8226 cells assessed as increase in mTORC1-associated p70 phosphorylation at […] after 6 hrs by Western blot analysis; assay type: cell-based

SMILES: ClC1=C(Cl)C(Cl)=C(Cl)C1=NN(c1ccccc1)c1ccccc1
IC50 (RPMI-8226 [1]): > 3000 nM
IC50 (MM1.S): > 3000 nM

SMILES: CN(C)N=C1C(Cl)=C(Cl)C(Cl)=C1Cl
IC50 (RPMI-8226 [1]): 1300 to 3000 nM
IC50 (MM1.S): > 3000 nM

SMILES: C#CCOC(=O)NN=C1C(Cl)=C(Cl)C(Cl)=C1Cl
IC50 (RPMI-8226 [1]): 800 nM

SMILES: Cc1cccc(NN=C2C(Cl)=C(Cl)C(Cl)=C2Cl)c1
IC50 (RPMI-8226 [1]): 2000 nM
IC50 (MM1.S): > 3000 nM

SMILES: CC(=O)NN=C1C(Cl)=C(Cl)C(Cl)=C1Cl
IC50 (RPMI-8226 [1]): 1000 nM

SMILES: O=C(c1ccccc1)N(N=C1C(Cl)=C(Cl)C(Cl)=C1Cl)C(=O)c1ccccc1
IC50 (RPMI-8226 [1]): 800 nM
IC50 (MM1.S): 2000 nM

SMILES: NN=c1c2ccccc2oc2ccccc12
IC50 (RPMI-8226 [1]): > 5000 nM
IC50 (MM1.S): > 5000 nM

SMILES: NN=C(c1ccccc1)c1ccccc1
IC50 (RPMI-8226 [1]): > 5000 nM
IC50 (MM1.S): > 5000 nM

SMILES: NN=C1C(Cl)=C(Cl)C(Cl)=C1Cl
Ratio IC50 [2]: 14.3
IC50 (RPMI-8226 [1]): 1300 to 1500 nM
inhibition [3]: Active
Activity (RPMI-8226 [4]): Active
IC50 (PBL): 20000 nM
inhibition [5]: inactive
IC50 (MM1.S): 3000 nM
inhibition [6]: Active

SMILES: ClC1=C(Cl)C(Cl)=C(Cl)C1=NNc1cc(Cl)cc(Cl)c1
IC50 (RPMI-8226 [1]): 800 nM
IC50 (MM1.S): 2000 nM

SMILES: CC(C)(C)OC(=O)NN=C1c2ccccc2-c2ccccc21
IC50 (RPMI-8226 [1]): > 5000 nM
IC50 (MM1.S): > 5000 nM

inhibition [3]: Active
inhibition [7]: Active
inhibition [8]: Active
SMILES: O=C(c1ccc(F)cc1)N(N=C1C(Cl)=C(Cl)C(Cl)=C1Cl)C(=O)c1ccc(F)cc1
Ratio IC50 [2]: 10
IC50 (RPMI-8226 [1]): 200 to 250 nM
Activity (RPMI-8226 [4]): Active
IC50 (PBL): 2000 nM
IC50 (MM1.S): 300 nM

inhibition [3]: Active
inhibition [7]: Active
inhibition [8]: Active
SMILES: CC(C)(C)C(=O)NN=C1C(Cl)=C(Cl)C(Cl)=C1Cl
Ratio IC50 [2]: 14
IC50 (RPMI-8226 [1]): 90 to 120 nM
Activity (RPMI-8226 [4]): Active
IC50 (PBL): 1250 nM
IC50 (MM1.S): 2000 nM

SMILES: Fc1cccc(NN=C2C(Cl)=C(Cl)C(Cl)=C2Cl)c1
IC50 (RPMI-8226 [1]): 500 to 600 nM
IC50 (MM1.S): 1500 nM
